Measurements: ChEMBL document CHEMBL1139469, “Synthesis and 3D QSAR of new pyrazolo[3,4-b]pyridines: potent and selective inhibitors of A1 adenosine receptors” (J Med Chem, 2005)

Experiments:
[1] = molecular target: T1, Adenosine receptor A1 (Bos taurus, UniProt P28190); test: Displacement of [3H]DPCPX from adenosine A1 receptor in bovine cerebral cortical membranes; assay type: cell membranes
T1 sequence (P28190 whole entry): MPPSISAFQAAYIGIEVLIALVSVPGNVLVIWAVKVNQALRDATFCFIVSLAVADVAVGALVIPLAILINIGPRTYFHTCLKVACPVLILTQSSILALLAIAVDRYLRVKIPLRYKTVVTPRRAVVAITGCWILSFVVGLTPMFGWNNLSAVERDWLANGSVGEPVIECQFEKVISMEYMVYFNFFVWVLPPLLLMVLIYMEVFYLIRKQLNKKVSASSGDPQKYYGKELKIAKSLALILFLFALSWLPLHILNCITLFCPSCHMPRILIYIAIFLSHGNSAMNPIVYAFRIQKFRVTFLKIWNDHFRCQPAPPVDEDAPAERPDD
Procedure, shortened: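 [3H]DPCPX was displaced from A1 sites in bovine cortical membranes. Compounds were taken up in DMSO and diluted in assay buffer, with DMSO at 2% or less final. Ki used at least six concentrations across 3 orders of magnitude and was the mean ± SEM of three independent assays in triplicate.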

[2] = molecular target: Adenosine receptor A1 (Bos taurus) (UniProt P28190); test: Displacement of [3H]DPCPX from bovine adenosine A1 receptor in bovine cortical membranes
[3] = test system: Adenosine receptor A2a (Bos taurus); test: Displacement of [3HCGS21680 from adenosine A2A receptor in bovine striatal membranes at 10 uM

SMILES	Ki [1] [nM]	Ki [2] [nM]	inhibition [3] [%]
O=C(OCC1CC1)c1cnc2c(cnn2CC(Cl)c2ccccc2)c1NCCc1ccccc1 (stereo not given)	48	50.1	54
COC(=O)c1cnc2c(cnn2CC(Cl)c2ccccc2)c1NC1CC1 (stereo not given)	251	251	–
O=c1n(-c2ccccc2)nc2c(NC3CCCC3)nc3ccccc3n12	–	0.398	–
O=c1c(-c2ccco2)nnc2n(-c3ccccc3)c3ccccc3n12	–	316	–
O=c1n(-c2ccccc2)nc2c(NC3CCCCC3)nc3ccccc3n12	–	1.58	–
CSc1nc(NC2CCCCC2)c2cnn(CC(Cl)c3ccccc3)c2n1 (stereo not given)	–	6310	–
Cc1ccc(CCNc2c(C(=O)OCC3CC3)cnc3c2cnn3CC(Cl)c2ccccc2)cc1 (stereo not given)	63	63.1	4
CCCOC(=O)c1cnc2c(cnn2CC(Cl)c2ccccc2)c1N1CCOCC1 (stereo not given)	2150	2000	31
COC(=O)c1cnc2c(cnn2CC(Cl)c2ccccc2)c1NCc1ccccc1 (stereo not given)	141	126	–
Oc1cc(-c2ccccc2)nc2nc(Cl)ccc12	–	0.158	–
CCOC(=O)c1cnc2c(cnn2CC(Cl)c2ccccc2)c1NC1CC1 (stereo not given)	–	126	–
CCCNc1c(C(=O)OCC2CC2)cnc2c1cnn2CC(Cl)c1ccccc1 (stereo not given)	109	100	23
Cc1cccc(-n2nc3c(NC4CCCCC4)nc4ccccc4n3c2=O)c1	–	3.98	–
Oc1ccc(-c2nnc3nc4ccccc4n3c2O)cc1O	–	501	–
Cc1ccc2c(NN)cc(-c3ccccc3)nc2n1	–	100	–
O=C(Nc1nc2ccccc2n2c(=O)n(-c3ccc(Cl)cc3)nc12)c1ccccc1	–	100	–
CN(C)c1ccc2c(O)cc(-c3ccccc3)nc2n1	–	0.631	–
COC(=O)c1cnc2c(cnn2CC(Cl)c2ccccc2)c1N1CCCC1 (stereo not given)	4240	3980	0
Cc1cccc(-n2nc3c(N)nc4ccccc4n3c2=O)c1	–	20	–
O=c1[nH]nc2c(NCc3ccccc3)nc3ccccc3n12	–	50.1	–
Oc1cc(-c2ccccc2)nc2ncccc12	–	15.8	–
CC(C)OC(=O)c1cnc2c(cnn2CC(Cl)c2ccccc2)c1NCc1ccccc1 (stereo not given)	559	631	–

SMILES	Ki [1] [nM]	Ki [2] [nM]	inhibition [3] [%]
COc1ccc2c(O)cc(-c3ccccc3)nc2n1	–	1.58	–
CCOC(=O)c1cnc2c(cnn2CC(Cl)c2ccccc2)c1N1CCCC1 (stereo not given)	–	100	–
Cc1ccc2c(N)cc(-c3ccccc3)nc2n1	–	15.8	–
Nc1nc2ccccc2n2c(=O)n(-c3ccccc3)nc12	–	10	–
COc1cc(-c2ccccc2)nc2c1ccc(=O)n2C	–	1260	–
CCCNc1c(C(=O)OC(C)CC)cnc2c1cnn2CC(Cl)c1ccccc1 (stereo not given)	51	50.1	40
COc1ccc(-c2nnc3nc4ccccc4n3c2O)cc1OC	–	2000	–
CCCNc1c(C(=O)OCC)cnc2c1cnn2CC(Cl)c1ccccc1 (stereo not given)	–	100	–
CC(C)OC(=O)c1cnc2c(cnn2CC(Cl)c2ccccc2)c1NCCc1cccc(Cl)c1 (stereo not given)	100	100	14
Cc1ccc(CCNc2c(C(=O)OC(C)C)cnc3c2cnn3CC(Cl)c2ccccc2)cc1 (stereo not given)	48	50.1	26
CCOC(=O)c1cnc2c(cnn2CC(Cl)c2ccccc2)c1NCCc1cccc(Cl)c1 (stereo not given)	178	200	–
CCOc1ccc2c(OCC)cc(-c3ccccc3)nc2n1	–	316	–
O=c1c(-c2ccccc2)nnc2n(-c3ccccc3)c3ccccc3n12	–	20	–
O=C(Nc1ccccc1)Nc1nc2ccccc2n2c(=O)n(-c3ccc(Cl)cc3)nc12	–	50.1	–
Cc1ccc2c(Cl)cc(-c3ccccc3)nc2n1	–	1000	–
CCOC(=O)c1cnc2c(cnn2CC(Cl)c2ccccc2)c1NCCc1cccc(F)c1 (stereo not given)	33	31.6	25
O=c1n(-c2cccc(F)c2)nc2c(NC3CCCCC3)nc3ccccc3n12	–	5.01	–
CCCOC(=O)c1cnc2c(cnn2CC(Cl)c2ccccc2)c1N1CCCC1 (stereo not given)	2970	3160	–
Nc1nc2ccccc2n2c(=O)n(-c3cccc(F)c3)nc12	–	31.6	–
Cn1c(=O)ccc2c(O)cc(-c3ccccc3)nc21	–	5010	–
CC(=O)Nc1ccc2c(O)cc(-c3ccccc3)nc2n1	–	316	–
O=c1c(Cc2ccccc2)nnc2n(Cc3ccccc3)c3ccccc3n12	–	251	–

SMILES	Ki [1] [nM]	Ki [2] [nM]	inhibition [3] [%]
O=c1n(-c2cccc(F)c2)nc2c(NC3CCCC3)nc3ccccc3n12	–	1	–
CCCc1cc(O)c2ccc(C)nc2n1	–	50.1	–
Oc1ccc(-c2nnc3nc4ccccc4n3c2O)cc1	–	251	–
Cn1c2ccccc2n2c(=O)c(-c3ccco3)nnc12	–	794	–
O=c1n(-c2ccc(Cl)cc2)nc2c(NC3CCCCC3)nc3ccccc3n12	–	79.4	–
Cc1ccc2c(NC3CCCCC3)cc(-c3ccccc3)nc2n1	–	31.6	–
COc1ccc(-n2nc3c(N)nc4ccccc4n3c2=O)cc1	–	316	–
Cc1nnc2nc3ccccc3n2c1O	–	3980	–
COc1ccc(-c2nnc3n(C)c4ccccc4n3c2=O)cc1	–	2000	–
CCn1c(-c2ccccc2)cc(=O)c2ccc(C)nc21	–	501	–
CC(C)OC(=O)c1cnc2c(cnn2CC(Cl)c2ccccc2)c1N1CCOCC1 (stereo not given)	1820	2000	–
CSc1nc(NCCc2ccccc2)c2cnn(CC(Cl)c3ccccc3)c2n1 (stereo not given)	–	10000	–
Cc1ccc2c(O)ccnc2n1	–	7940	–
CC(C)OC(=O)c1cnc2c(cnn2CC(Cl)c2ccccc2)c1NCCc1ccccc1Cl (stereo not given)	44	39.8	13
Cn1c2ccccc2n2c(=O)c(-c3ccc(Cl)cc3)nnc12	–	10000	–
Cc1ccc2c(O)cc(-c3ccccc3)nc2n1	–	5.01	–
CCOC(=O)c1cnc2c(cnn2CC(Cl)c2ccccc2)c1NCCc1ccccc1 (stereo not given)	–	50.1	–
CCOC(=O)c1cnc2c(cnn2CC(Cl)c2ccccc2)c1NCc1ccccc1 (stereo not given)	–	126	–
Cc1cc(O)c2ccc(N)nc2n1	–	10000	–
Cn1c2ccccc2n2c(=O)c(-c3cccs3)nnc12	–	79.4	–
Oc1cc(-c2ccccc2)nc2nc(NC3CCCCC3)ccc12	–	79.4	–
CCOC(=O)c1cnc2c(cnn2CC(Cl)c2ccccc2)c1N1CCOCC1 (stereo not given)	–	501	–

SMILES	Ki [1] [nM]	Ki [2] [nM]	inhibition [3] [%]
Oc1cc(-c2ccccc2)nc2nc(Oc3ccccc3)ccc12	–	25.1	–
Oc1c(-c2ccco2)nnc2nc3ccccc3n12	–	251	–
CCOc1cc(-c2ccccc2)nc2nc(Br)ccc12	–	50.1	–
Cc1cc(O)c2ccc(=O)[nH]c2n1	–	10000	–
CCOC(=O)c1cnc2c(cnn2CC(Cl)c2ccccc2)c1NCCc1ccccc1Cl (stereo not given)	76	79.4	–
CCCNc1nc(SC)nc2c1cnn2CC(Cl)c1ccccc1 (stereo not given)	–	1000	–
Cn1c2ccccc2n2c(=O)c(-c3ccccc3)nnc12	–	63.1	–
CCCOC(=O)c1cnc2c(cnn2CC(Cl)c2ccccc2)c1NCc1ccccc1 (stereo not given)	1370	1260	–
CCOc1ccc2c(O)cc(-c3ccccc3)nc2n1	–	5.01	–
Oc1cc(-c2ccccc2)nc2nc(Br)ccc12	–	0.794	–
O=c1[nH]nc2c(NCCc3ccccc3)nc3ccccc3n12	–	5.01	–
Cc1ccc2c(O)cc(-c3ccc(F)cc3)nc2n1	–	5.01	–
CCCCNc1nc(SC)nc2c1cnn2CC(Cl)c1ccccc1 (stereo not given)	–	2000	–
CCCc1cc(O)c2ccc(N)nc2n1	–	200	–
COc1cc(-c2ccccc2)nc2nc(C)ccc12	–	6310	–
O=c1c(-c2ccco2)nnc2n(Cc3ccccc3)c3ccccc3n12	–	1000	–
Oc1c(-c2ccccc2)nnc2nc3ccccc3n12	–	79.4	–
Cc1nnc2n(C)c3ccccc3n2c1=O	–	10000	–
Cc1ccc2c(O)cc(-c3ccc(N)cc3)nc2n1	–	6.31	–
CCCOC(=O)c1cnc2c(cnn2CC(Cl)c2ccccc2)c1NCCc1ccccc1 (stereo not given)	130	126	–
